Measured values from ChEMBL document CHEMBL1145797, “Synthesis and antitumor activity of novel O-carbamoylmethyloxime derivatives of radicicol” (J Med Chem, 2003).

Key:
[1] = biological target: Proto-oncogene tyrosine-protein kinase Src (Rattus norvegicus, UniProt Q9WUD9); assay: Inhibition of v-Src tyrosine kinase autophosphorylation in SR3Y1 cells after 15 hr exposure; type: cell-based
How it was run: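 SR-3Y1 cells exposed to drug 15 h, lysed on ice 20 min in Tris pH 7.5 RIPA-type buffer with protease inhibitors and 1 mM vanadate. Equal-protein lysates run on SDS-PAGE, blotted with anti-phosphotyrosine antibody, HRP secondary, ECL detection. IC50 = concentration halving tyrosine phosphorylation.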

NRK = assay: Concentration to inhibit growth of normal rat kidney epithelial cells (NRK cells) after 72 hr exposure; type: functional, cell-based
How it was run: (§1)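 Cells precultured 24 h in DMEM with 10% fetal calf serum, then exposed to drug for 72 h. Viability read by MTT assay. IC50 taken as concentration giving 50% growth inhibition relative to control cultures.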

3Y1 cell line = assay: Concentration to inhibit growth of normal rat fibroblast cells (3Y1-B cells) after 72 h exposure; type: functional, cell-based; settings: 3Y1, 72 h; how it was run: as §1
[2] = Concentration to inhibit growth of normal rat K-ras-transformed cells (KNRK 5.2 cells) after 72 hr exposure; type: functional; how it was run: as §1
[3] = Concentration to inhibit growth of v-src-transformed cells (SR-3Y1 cells) after 72 h exposure; type: functional; settings: Rattus norvegicus, SR3Y1, 72 h; how it was run: as §1
[4] = Percent depletion of Raf-1 protein expression after 40h exposure at 0.2 uM in KNRK5.2 cells; type: functional, cell-based; settings: Rattus norvegicus
How it was run: (§2)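 KNRK5.2 cells exposed to 0.2 µM drug for 40 h, then lysed. Equal-protein lysates Western blotted in duplicate for Raf-1 (rabbit polyclonal), phospho-MAPK (phosphospecific antibody) and total Erk2 (monoclonal). Read-out is % inhibition of phospho-Erk2 formation or % Raf-1 depletion.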

Mus musculus [5] = assay: In vivo antitumor activity against BALB mice transplanted with human tumor (MX-1) using Xenograft Model at a dose of 100 mg/kg by administering intravenously for 5 days and T/C value is calculated on 14th day; type: functional; settings: route intravenous
Mus musculus [6] = assay: In vivo antitumor activity against BALB mice transplanted with human tumor (MX-1) using Xenograft Model at a dose of 100 mg/kg by administering intravenously for 5 days and mortality is calculated; type: functional; settings: route intravenous
How it was run: (§3)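 Adult BALB/c nu/nu mice (n = 5) inoculated sc in the flank with human tumor cells: MX-1 on day -14, A431 on day -18. Drug dissolved in cremophor EL/N,N-dimethylacetamide/physiological saline (7.5:5:87.5) and given iv once daily on days 0-4. Animals monitored for lethal toxicity and body weight loss.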

[7] = Inhibition of K-ras-induced MAPK phosphorylation in KNRK5.2 cells after 40h exposure at 0.2 uM; type: functional; settings: Rattus norvegicus; how it was run: as §2
Mus musculus [8] = assay: In vivo antitumor activity against BALB mice transplanted with human tumor (MX1) Xenograft Model at a dose of 25 mg/kg by administering intravenously for 5 days and T/C value was calculated on 11th day; type: functional; settings: route intravenous
How it was run: (§4)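 Adult BALB/c nu/nu mice (n = 5), tumor cells inoculated sc in the flank (MX-1 day -14, A431 day -18). Drug in cremophor EL/N,N-dimethylacetamide/saline (7.5:5:87.5), given iv daily days 0-4. Tumor volume = length × width²/2. T/C = mean V/V0 of treated over control. Mann–Whitney U test.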

Mus musculus [9] = assay: In vivo antitumor activity against BALB mice transplanted with human tumor (MX-1) Xenograft Model at a dose of 50 mg/kg by administering intravenously for 5 days and Mortality is calculated; type: functional; settings: route intravenous; how it was run: as §3
Mus musculus [10] = assay: In vivo antitumor activity against BALB mice transplanted with human tumor (A431) Xenograft Model at a dose of 50 mg/kg by administering intravenously for 5 days and Mortality is calculated; type: functional; settings: route intravenous; how it was run: as §3
Mus musculus [11] = assay: In vivo antitumor activity against BALB mice transplanted with human tumor (A431) Xenograft Model at a dose of 25 mg/kg by administering intravenously for 5 days and T/C value was calculated on 7th day; type: functional; settings: dose 50 mg/kg; route intravenous; in the assay text read “50 mg/kg” for “25 mg/kg”; how it was run: as §4
Mus musculus [12] = assay: In vivo antitumor activity against BALB mice transplanted with human tumor (MX-1) Xenograft Model at a dose of 25 mg/kg by administering intravenously for 5 days and Mortality is calculated; type: functional; settings: route intravenous; how it was run: as §3
Mus musculus [13] = assay: In vivo antitumor activity against BALB mice transplanted with human tumor (MX-1) using Xenograft Model at a dose of 50 mg/kg by administering intravenously for 5 days and T/C value was calculated on 11th day; type: functional; settings: route intravenous; how it was run: as §4
Mus musculus [14] = species on record: Mus musculus; assay: Dose required to produce lethal toxicity was determined; type: organism-based; settings: in vivo; how it was run: as §3

C[C@@H]1C[C@H]2O[C@@H]2\C=C/C=C/C(=N\OCC(=O)Nc2ccccc2)Cc2c(Cl)c(O)cc(O)c2C(=O)O1
IC50 [1]: 43 nM | IC50 (NRK): 320 nM | IC50 (3Y1 cell line): 620 nM | IC50 [2]: 290 nM | IC50 [3]: 120 nM

CCN(CC)c1ccc(NC(=O)CO\N=C2/C=C/C=C\[C@H]3O[C@@H]3C[C@@H](C)OC(=O)c3c(O)cc(O)c(Cl)c3C2)cc1
IC50 [1]: < 10 nM | IC50 (NRK): 520 nM | IC50 (3Y1 cell line): 490 nM | IC50 [2]: 240 nM | IC50 [3]: 100 nM

C[C@@H]1C[C@H]2O[C@@H]2\C=C/C=C/C(=N\OCC(=O)NC2CCCC2)Cc2c(Cl)c(O)cc(O)c2C(=O)O1
IC50 [1]: 14 nM | IC50 (NRK): 41 nM | IC50 (3Y1 cell line): 41 nM | IC50 [2]: 45 nM | IC50 [3]: 9.8 nM

C[C@@H]1C[C@H]2O[C@@H]2\C=C/C=C/C(=N\OCC(=O)NC2CCCCC2)Cc2c(Cl)c(O)cc(O)c2C(=O)O1
IC50 [1]: 210 nM | IC50 (NRK): 190 nM | IC50 (3Y1 cell line): 67 nM | IC50 [2]: 73 nM | IC50 [3]: 5.7 nM

C[C@@H]1C[C@H]2O[C@@H]2\C=C/C=C/C(=N\OCC(=O)N2CCCCCC2)Cc2c(Cl)c(O)cc(O)c2C(=O)O1
IC50 [1]: 67 nM | IC50 (NRK): 7.3 nM | IC50 (3Y1 cell line): < 4.1 nM | IC50 [2]: 6.4 nM | IC50 [3]: < 4.1 nM

C[C@@H]1C[C@H]2O[C@@H]2\C=C/C=C/C(=N\OCC(=O)N2CCC(C(N)=O)CC2)Cc2c(Cl)c(O)cc(O)c2C(=O)O1
IC50 (NRK): > 3000 nM | IC50 (3Y1 cell line): > 3000 nM | IC50 [2]: > 3000 nM | IC50 [3]: > 3000 nM

COC(=O)CNC(=O)CO\N=C1/C=C/C=C\[C@H]2O[C@@H]2C[C@@H](C)OC(=O)c2c(O)cc(O)c(Cl)c2C1
IC50 [1]: 360 nM | IC50 (NRK): 700 nM | IC50 (3Y1 cell line): 790 nM | IC50 [2]: 570 nM | IC50 [3]: 240 nM

C[C@@H]1C[C@H]2O[C@@H]2\C=C/C=C/C(=N\OCC(=O)N(CCO)CCO)Cc2c(Cl)c(O)cc(O)c2C(=O)O1
IC50 [1]: > 1000 nM | IC50 (NRK): > 3000 nM | IC50 (3Y1 cell line): > 3000 nM | IC50 [2]: 2900 nM | IC50 [3]: 1100 nM

C[C@@H]1C[C@H]2O[C@@H]2\C=C/C=C/C(=N\OCC(=O)N2CCCC2)Cc2c(Cl)c(O)cc(O)c2C(=O)O1
IC50 [1]: 70 nM | IC50 (NRK): 34 nM | IC50 (3Y1 cell line): 55 nM | IC50 [2]: 39 nM | IC50 [3]: 20 nM

C[C@@H]1C[C@H]2O[C@@H]2\C=C/C=C/C(=N\O)Cc2c(Cl)c(O)cc(O)c2C(=O)O1
Depletion [4]: 29% | T/C min (Mus musculus [5]): 0.49 | Mortality (Mus musculus [6]): 0 | IC50 [1]: 56 nM | IC50 (NRK): 80 nM | inhibition at 0.2 µM [7]: 81% | IC50 (3Y1 cell line): 90 nM | IC50 [2]: 39 nM | IC50 [3]: 26 nM

C[C@@H]1C[C@H]2O[C@@H]2\C=C/C=C/C(=N\OCC(=O)NCCO)Cc2c(Cl)c(O)cc(O)c2C(=O)O1
IC50 [1]: > 1000 nM | IC50 (NRK): > 3000 nM | IC50 (3Y1 cell line): 2800 nM | IC50 [2]: 2200 nM | IC50 [3]: 1500 nM

C[C@@H]1C[C@H]2O[C@@H]2\C=C/C=C/C(=N\OCC(=O)N2CCCCC2)Cc2c(Cl)c(O)cc(O)c2C(=O)O1
Depletion [4]: 74% | T/C min (Mus musculus [8]): 0.54 | Mortality (Mus musculus [9]): 0 | IC50 [1]: 25 nM | Mortality (Mus musculus [10]): 0 | T/C min (Mus musculus [11]): 0.44 | Mortality (Mus musculus [12]): 0 | IC50 (NRK): 18 nM | inhibition at 0.2 µM [7]: 95% | T/C min (Mus musculus [13]): 0.17 | IC50 (3Y1 cell line): 8.3 nM | IC50 [2]: 14 nM | Lethal toxicity (Mus musculus [14]): 100 mg/kg | IC50 [3]: 6.1 nM

C[C@@H]1C[C@H]2O[C@@H]2/C=C\C=C\C(=O)Cc2c(Cl)c(O)cc(O)c2C(=O)O1 [RADICICOL]
IC50 [1]: 180 nM | IC50 (NRK): 290 nM | IC50 (3Y1 cell line): 700 nM | IC50 [2]: 110 nM | IC50 [3]: 59 nM

C[C@@H]1C[C@H]2O[C@@H]2\C=C/C=C/C(=N\OCC(=O)Nc2cccnc2)Cc2c(Cl)c(O)cc(O)c2C(=O)O1
IC50 [1]: 54 nM | IC50 (NRK): 240 nM | IC50 (3Y1 cell line): 200 nM | IC50 [2]: 120 nM | IC50 [3]: 51 nM

C[C@@H]1C[C@H]2O[C@@H]2\C=C/C=C/C(=N\OCC(=O)NCC2CCCCC2)Cc2c(Cl)c(O)cc(O)c2C(=O)O1
IC50 [1]: 17 nM | IC50 (NRK): 210 nM | IC50 (3Y1 cell line): 180 nM | IC50 [2]: 140 nM | IC50 [3]: 20 nM

CCOCCNC(=O)CO\N=C1/C=C/C=C\[C@H]2O[C@@H]2C[C@@H](C)OC(=O)c2c(O)cc(O)c(Cl)c2C1
IC50 [1]: > 1000 nM | IC50 (NRK): 260 nM | IC50 (3Y1 cell line): 390 nM | IC50 [2]: 230 nM | IC50 [3]: 93 nM

C[C@@H]1C[C@H]2O[C@@H]2\C=C/C=C/C(=N\OCC(=O)N2CCOCC2)Cc2c(Cl)c(O)cc(O)c2C(=O)O1
IC50 [1]: 140 nM | IC50 (NRK): 340 nM | IC50 (3Y1 cell line): 310 nM | IC50 [2]: 340 nM | IC50 [3]: 130 nM

CCN(CC)CCNC(=O)CO\N=C1/C=C/C=C\[C@H]2O[C@@H]2C[C@@H](C)OC(=O)c2c(O)cc(O)c(Cl)c2C1
IC50 [1]: > 1000 nM | IC50 (NRK): > 3000 nM | IC50 (3Y1 cell line): > 3000 nM | IC50 [2]: > 3000 nM | IC50 [3]: 2300 nM

C[C@@H]1C[C@H]2O[C@@H]2\C=C/C=C/C(=N\OCC(=O)N2CCC(N3CCCCC3)CC2)Cc2c(Cl)c(O)cc(O)c2C(=O)O1
IC50 (NRK): 3000 nM | IC50 (3Y1 cell line): > 3000 nM | IC50 [2]: > 3000 nM | IC50 [3]: > 3000 nM

C[C@@H]1C[C@H]2O[C@@H]2\C=C/C=C/C(=N\OCC(=O)NCc2cccnc2)Cc2c(Cl)c(O)cc(O)c2C(=O)O1
IC50 [1]: > 1000 nM | IC50 (NRK): 510 nM | IC50 (3Y1 cell line): 670 nM | IC50 [2]: 480 nM | IC50 [3]: 290 nM

C[C@@H]1C[C@H]2O[C@@H]2\C=C/C=C/C(=N\OCC(=O)N2CCC(O)CC2)Cc2c(Cl)c(O)cc(O)c2C(=O)O1
IC50 (NRK): > 3000 nM | IC50 (3Y1 cell line): > 3000 nM | IC50 [2]: > 3000 nM | IC50 [3]: > 3000 nM

C[C@@H]1C[C@H]2O[C@@H]2\C=C/C=C/C(=N\OCC(=O)N2CCN(C)CC2)Cc2c(Cl)c(O)cc(O)c2C(=O)O1
IC50 (NRK): 1200 nM | IC50 (3Y1 cell line): 1000 nM | IC50 [2]: 1500 nM | IC50 [3]: 470 nM

C[C@@H]1C[C@H]2O[C@@H]2\C=C/C=C/C(=N\OCC(=O)NCCc2cccn2C)Cc2c(Cl)c(O)cc(O)c2C(=O)O1
IC50 [1]: > 1000 nM | IC50 (NRK): 1200 nM | IC50 (3Y1 cell line): 600 nM | IC50 [2]: 380 nM | IC50 [3]: 84 nM

COc1ccc(NC(=O)CO\N=C2/C=C/C=C\[C@H]3O[C@@H]3C[C@@H](C)OC(=O)c3c(O)cc(O)c(Cl)c3C2)cc1
IC50 [1]: 390 nM | IC50 (NRK): 260 nM | IC50 (3Y1 cell line): 100 nM | IC50 [2]: 81 nM | IC50 [3]: 58 nM
